Results gathered from unrelated publications.
Lines come from different studies, so protocols differ.
Target: Ephrin type-B receptor 2 (EPHB2, Homo sapiens, UniProt P29323)
Sequence (P29323 19-1055, as in one of the studies): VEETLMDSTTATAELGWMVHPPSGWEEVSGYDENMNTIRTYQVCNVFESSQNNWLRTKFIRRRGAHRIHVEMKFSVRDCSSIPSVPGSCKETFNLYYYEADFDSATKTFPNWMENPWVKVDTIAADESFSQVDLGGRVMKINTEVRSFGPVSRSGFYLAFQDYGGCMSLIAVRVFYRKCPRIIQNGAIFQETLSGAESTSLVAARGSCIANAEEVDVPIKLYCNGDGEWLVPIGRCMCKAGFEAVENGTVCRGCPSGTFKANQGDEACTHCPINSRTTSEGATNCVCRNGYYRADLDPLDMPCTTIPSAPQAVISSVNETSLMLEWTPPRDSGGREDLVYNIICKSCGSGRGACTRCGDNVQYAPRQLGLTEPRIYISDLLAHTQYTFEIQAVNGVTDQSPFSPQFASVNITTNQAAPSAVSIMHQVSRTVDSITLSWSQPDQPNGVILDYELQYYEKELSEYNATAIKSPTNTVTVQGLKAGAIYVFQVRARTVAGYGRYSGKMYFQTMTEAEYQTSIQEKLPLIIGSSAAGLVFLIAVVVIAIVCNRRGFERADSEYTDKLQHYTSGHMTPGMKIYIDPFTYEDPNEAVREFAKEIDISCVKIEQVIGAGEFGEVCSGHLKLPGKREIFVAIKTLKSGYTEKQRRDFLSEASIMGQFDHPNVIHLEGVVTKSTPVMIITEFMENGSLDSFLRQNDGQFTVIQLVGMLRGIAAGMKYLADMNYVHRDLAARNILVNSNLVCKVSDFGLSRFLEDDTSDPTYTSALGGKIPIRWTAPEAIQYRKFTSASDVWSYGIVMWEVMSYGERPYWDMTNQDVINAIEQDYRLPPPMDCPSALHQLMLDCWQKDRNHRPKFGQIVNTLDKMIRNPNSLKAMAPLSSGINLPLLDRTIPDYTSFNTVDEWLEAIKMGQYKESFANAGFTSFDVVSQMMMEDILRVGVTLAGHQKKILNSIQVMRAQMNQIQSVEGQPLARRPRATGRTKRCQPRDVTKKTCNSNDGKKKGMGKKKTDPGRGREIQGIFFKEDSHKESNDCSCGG

`COc1cc(/C=C/C(=O)CC(=O)/C=C/c2ccc(O)c(OC)c2)ccc1O` gave an activity vs control of 111% (enzyme activity, inhibitor; 1 µM).
The remaining activity of `COc1cc(Nc2cnc(C#N)c(O[C@H](C)CN(C)C)n2)ncc1-c1cnn(C)c1` is reported as 63% (enzyme activity, inhibitor, radiometric; 10 µM).
With `O=C(Nc1cnn(-c2csc(C(=O)NC3COC3)c2)c1)Nc1c(F)cccc1Cl` the remaining activity was 99.9% (enzyme activity, inhibitor; 5 µM).
`O=C1Nc2ccc(Cl)cc2C1=Cc1cc(Cl)c(O)c(Cl)c1` has a remaining signal of 90.9% (cell-free assay; 0.5 µM).
`COc1cccc2c(NCc3ccccc3)nc(-n3c(N)nc4ccccc43)nc12` has an inhibition of 8.3% (target engagement in cells, inhibitor, chemoproteomics; 20 mM).
`C#Cc1cccc(Nc2ncnc3cc(OCCOC)c(OCCOC)cc23)c1` gave a remaining signal of 95.1% (cell-free assay; 0.5 µM).
The remaining binding of `CC(C)CC(=O)N1CCc2nc(-c3ccc(Br)cc3)nc(N(C)Cc3ccccc3)c2C1` is reported as 80% (cell-free assay, competition with immobilised ligand; 0.1 µM).
The inhibition of `CCCS(=O)(=O)Nc1ccc(F)c(C(=O)c2c[nH]c3ncc(-c4ccc(Cl)cc4)cc23)c1F` is reported as < 10% (enzyme activity, inhibitor; 1 µM).
The inhibition of `Cc1ccc(Nc2nccc(N(C)c3ccc4c(C)n(C)nc4c3)n2)cc1S(N)(=O)=O` is reported as 44% (enzyme activity, inhibitor; 10 µM).
With `CC/C(=N\NC(=O)NCc1cccc(O)c1)c1ccc(O)c(C)c1O` the inhibition was 1.5% (enzyme activity, inhibitor; 0.1 µM).
`CNC(=O)c1cc2c(Oc3ccc(NC(=O)C4(C(=O)Nc5ccc(F)cc5)CC4)cc3)ccnc2cc1OC` gave an inhibition of 95% (enzyme activity, inhibitor, radiometric; 1 µM).
With `O=C(NCc1ncc(C(F)(F)F)cc1Cl)c1ccc2c(c1)C1(CCS(=O)(=O)CC1)[C@H](C1CC1)N2S(=O)(=O)c1ccc(F)cc1` the remaining binding was 100% (cell-free assay, competition with immobilised ligand; 1 µM).
With `COc1ccc(COc2ccc(Cc3cnc(N)nc3N)cc2OC)cc1` the remaining signal was 87.4% (cell-free assay; 0.5 µM).
With `O=C(Nc1ccc(Oc2ccc(F)cc2)cc1)N1CCc2ncccc2[C@H]1c1ccc(F)cc1` the remaining binding was 91% (cell-free assay, competition with immobilised ligand; 1 µM).
The remaining activity of `Cc1cnc(NC2CCOCC2)nc1-n1cnc(C(=O)NC(CN)c2cc(F)cc(Cl)c2)c1` (centres unmarked) is reported as 96% (enzyme activity, inhibitor, radiometric; 1 µM).
`N#CCCc1ccc2c(c1)-c1[nH]c3ccc([N+](=O)[O-])cc3c1CC(=O)N2` gave a remaining signal of 98.5% (cell-free assay; 0.5 µM).
`c1ccc(CNc2nc(N3CCOc4ccccc43)nc3c2CCCC3)cc1` gave an inhibition of 2.6% (target engagement in cells, inhibitor, chemoproteomics; 20 mM).
The remaining binding of `CC(C)(O)c1cncc(-c2nc3ccc(F)cc3n2C2CC2)c1` is reported as 99% (cell-free assay, competition with immobilised ligand; 1 µM).
The inhibition of `COc1cc2ncnc(Nc3ccc(Oc4ccccc4)c(C)c3C)c2cc1OC` is reported as 6% (enzyme activity, inhibitor; 1 µM).
The remaining binding of `FC(F)(F)c1ccc2c(c1)nc(-c1cccnc1)n2C1CC1` is reported as 83% (cell-free assay, competition with immobilised ligand; 1 µM).
For `CN1CC(Oc2cnc(C#N)cc2-c2ccn3nc(NC(=O)C4CC4)cc3c2)C1`, the inhibition was 4% (enzyme activity, inhibitor; 1 µM).
With `CN(C)C1CCN(CC#Cc2nn(C3CCCC3)c3nc(NCc4ccccc4)ncc23)C1` (centres unmarked) the inhibition was 8% (enzyme activity, inhibitor, FRET; 1 µM).
`CNC(=O)Nc1ccc2c(c1)[C@@]1(CC2)OC(=O)N(CC(=O)N(Cc2ccc(F)cc2)[C@@H](C)C(F)(F)F)C1=O` gave a remaining binding of 87% (cell-free assay, competition with immobilised ligand; 1 µM).
For `Oc1cccc(-c2nc(N3CCOCC3)c3oc4ncccc4c3n2)c1`, the remaining activity was 105% (enzyme activity, inhibitor; 10 µM).
`CCN(CC)CCNC(=O)c1c(C)[nH]c(/C=C2\C(=O)Nc3ccc(F)cc32)c1C` has an inhibition of 2% (enzyme activity, inhibitor; 0.3 µM).
The remaining binding of `CNC(=O)Nc1ccc2c(c1)CC[C@@]21OC(=O)N(CC(=O)N(Cc2ccc(F)cc2)[C@@H](C)C(F)(F)F)C1=O` is reported as 72% (cell-free assay, competition with immobilised ligand; 1 µM).
The inhibition of `CCOc1cc(-c2nncn2C)ccc1Nc1ncc2cc(C)nc(NCC(C)(C)C)c2n1` is reported as < 15% (enzyme activity, inhibitor, FRET; 1 µM).
`Cc1nc(C2CCN(C(=O)c3ccc(OC(F)(F)F)cc3N)CC2)c2ncc(N3CCN(C)CC3)cc2n1` has a remaining binding of 100% (cell-free assay, competition with immobilised ligand; 1 µM).
For `Cc1ccc(C(=O)NCc2ccsc2)cc1C#Cc1cn(C(C)C)c2ncnc(N)c12`, the activity vs control was 2% (enzyme activity, inhibitor; 1 µM).
